Results reported in ChEMBL document CHEMBL1125458, “3-O-alkylascorbic acids as free radical quenchers. 3. Protective effect on coronary occlusion-reperfusion induced arrhythmias in anesthetized rats” (1992).

Columns and labels:
Rattus norvegicus [1] = assay: inhibitory activity was tested against anesthetized rats at 10 mg/kg; format: functional
Cavia porcellus [2] = species on record: Cavia porcellus; assay: Inhibitory activity on atrial rate in isolated Guinea pig right atrea at 0.03 mg/mL concentration; format: functional, Cardiac atrium
Outline: (§1)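 Right atria from male Hartley guinea pigs (450–550 g), loaded at 0.5 g, in Tyrode's solution at 37 °C gassed with 95% O2/5% CO2. Equilibrated at least 30 min until rate stable within 5 beats/min; spontaneous rate and contractile force recorded on polygraph after compound addition.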

Rattus norvegicus [3] = assay: Change in heart rate was measured at mg/kg dose(iv) in anesthetized rats; format: functional
Outline: (§2)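 Anesthetized male Wistar rats (pentobarbital 60 mg/kg ip); compound in saline/1% olive oil/1% Tween 80 given by femoral vein. Lead II ECG recorded and heart rate read by beat-to-beat tachograph for 10 min after dosing; change in beats/min, mean ± SE, n = 3–4.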

Rattus norvegicus [4] = assay: Effect (0.3 mg/kg, iv) on coronary reperfusion-induced arrhythmias was assessed in anesthetized rats.(Intervals of ventricular tachycardia (VT)+ventricular fibrillation (VF) within 600 s.; format: functional, Cardiac ventricle
Cavia porcellus [5] = species on record: Cavia porcellus; assay: Inhibitory activity on atrial rate in isolated Guinea pig right atrea at 0.01 mg/mL concentration; format: functional, Cardiac atrium; outline: as §1
Cavia porcellus [6] = species on record: Cavia porcellus; assay: Inhibitory activity on atrial contractility in isolated Guinea pig right atrea at 0.003 mg/mL concentration; format: functional, Cardiac atrium; outline: as §1
Cavia porcellus [7] = species on record: Cavia porcellus; assay: Inhibitory activity on atrial contractility in isolated Guinea pig right atrea at 0.03 mg/mL concentration; format: functional, Cardiac atrium; outline: as §1
Rattus norvegicus [8] = assay: Antiarrhythmic activity against anesthetized rats after peroral administration; format: functional, Heart
Outline: (§3)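 Male Wistar rats (350–450 g) dosed orally 1 h before occlusion, then anesthetized with pentobarbital (60 mg/kg ip) and ventilated. LAD ligated 5 min, reperfused 10 min; VT plus VF durations summed within 600 s. Mean ± SE, n = 5–10; line 2 value is the minimum effective dose.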

Rattus norvegicus [9] = assay: Change in arterial blood pressure was measured at 0.3 mg/kg dose(iv) in anesthetized rats; format: functional, Artery
Outline: (§4)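 Male Wistar rats, pentobarbital 60 mg/kg ip, supine. Compound suspended in saline with 1% olive oil and 1% Tween 80, injected via femoral vein. Femoral arterial pressure monitored 10 min after injection; change in mmHg, mean ± SE, n = 3–4.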

Cavia porcellus [10] = species on record: Cavia porcellus; assay: Inhibitory activity on atrial contractility in isolated Guinea pig right atrea at 0.01 mg/mL concentration; format: functional, Cardiac atrium; outline: as §1
Rattus norvegicus [11] = assay: Effect (10 mg/kg, po) on coronary reperfusion-induced arrhythmias was assessed in anesthetized rats.(Intervals of ventricular tachycardia (VT)+ventricular fibrillation (VF) within 600 s.; format: functional, Cardiac ventricle; outline: as §3
Rattus norvegicus [12] = species on record: Rattus norvegicus; assay: Inhibition of lipid peroxidation in rat liver microsomes.; format: functional; design: concentration or dose not given beside the values; details: dose or concentration not given here
Outline: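 Wistar rat liver microsomes (2.0 mg protein) in 83.5 mM KCl, 37.2 mM Tris-HCl pH 7.4 with 1 mM ADP, 10 µM FeCl3, 0.02 mM NADPH; compound added in DMF, tested at 10^-5 M. 37 °C, 20 min. Malondialdehyde measured by thiobarbituric acid method, A532; % inhibition, mean ± SD, n = 3–6.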

Cavia porcellus [13] = species on record: Cavia porcellus; assay: Inhibitory activity on atrial rate in isolated Guinea pig right atrea at 0.003 mg/mL concentration; format: functional, Cardiac atrium; outline: as §1
Rattus norvegicus [14] = assay: Antiarrhythmic activity against anesthetized rats after intravenous administration; format: functional, Heart
Rattus norvegicus [15] = assay: Change in arterial blood pressure was measured at 0.1 mg/kg dose(iv) in anesthetized rats; format: functional, Artery; outline: as §4
Rattus norvegicus [16] = assay: inhibitory activity was tested against anesthetized rats at 100 mg/kg; format: functional
Rattus norvegicus [17] = species on record: Rattus norvegicus; assay: Minimum effective dose of the compound; format: functional; details: read-out: MED
Rattus norvegicus [18] = species on record: Rattus norvegicus; assay: Inhibitory effect on production of active oxygen species by rat peritoneal exudate macrophages; format: functional; design: concentration or dose not given beside the values
Outline: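 Peritoneal exudate macrophages harvested 3 days after ip liquid paraffin (male Wistar rats), >90% viable. Assay: 125 mM sodium phosphate pH 6.5, 0.08 mM EDTA, 1.2 U LDH, 0.32 mM NADH, (2–3) × 10^6 cells, compound in DMF, 1 × 10^-4 M. Started with NADH.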

Rattus norvegicus [19] = assay: Effect (100 mg/kg, po) on coronary reperfusion-induced arrhythmias was assessed in anesthetized rats.(Intervals of ventricular tachycardia (VT)+ventricular fibrillation (VF) within 600 s; format: functional, Cardiac ventricle; outline: as §3
Cavia porcellus [20] = species on record: Cavia porcellus; assay: Inhibitory activity on atrial contractility in isolated Guinea pig right atrea at 0.1 mg/mL concentration; format: functional, Cardiac atrium; outline: as §1
Rattus norvegicus [21] = assay: Change in heart rate was measured at 0.1 mg/kg dose(iv) in anesthetized rats; format: functional; outline: as §2
Cavia porcellus [22] = species on record: Cavia porcellus; assay: Inhibitory activity on atrial rate in isolated Guinea pig right atrea at 0.3 mg/mL concentration; format: functional, Cardiac atrium; outline: as §1
Cavia porcellus [23] = species on record: Cavia porcellus; assay: Inhibitory activity on atrial contractility in isolated Guinea pig right atrea at 0.3 mg/mL concentration; format: functional, Cardiac atrium; outline: as §1
Rattus norvegicus [24] = assay: Change in heart rate was measured at 0.3 mg/kg dose(iv) in anesthetized rats; format: functional; outline: as §2
Rattus norvegicus [25] = assay: Effect (0.1 mg/kg, iv) on coronary reperfusion-induced arrhythmias was assessed in anesthetized rats.(Intervals of ventricular tachycardia (VT)+ventricular fibrillation (VF) within 600 s; format: functional, Cardiac ventricle
Cavia porcellus [26] = species on record: Cavia porcellus; assay: Inhibitory activity on atrial rate in isolated Guinea pig right atrea at 0.1 mg/mL concentration; format: functional, Cardiac atrium; outline: as §1
Rattus norvegicus [27] = assay: Effect (30 mg/kg, iv) on coronary reperfusion-induced arrhythmias was assessed in anesthetized rats.(Intervals of ventricular tachycardia (VT)+ventricular fibrillation (VF) within 600 s.; format: functional, Cardiac ventricle
Rattus norvegicus [28] = assay: Effect (10 mg/kg, iv) on coronary reperfusion-induced arrhythmias was assessed in anesthetized rats.(Intervals of ventricular tachycardia (VT)+ventricular fibrillation (VF) within 600 s.; format: functional, Cardiac ventricle

Structure (SMILES): COc1ccc(CCN(C)CCCC(C#N)(c2ccc(OC)c(OC)c2)C(C)C)cc1OC (stereo unspecified) [VERAPAMIL]
- inhibition in vivo at 10 mg/kg (Rattus norvegicus [1]): 87%
- Inhibition (Cavia porcellus [2]): 100%
- Delta heart rate (Rattus norvegicus [3]): -70 beats min-1
- Arrhythmias times (Rattus norvegicus [4]): 121
- Inhibition (Cavia porcellus [5]): 63%
- Inhibition (Cavia porcellus [6]): 49.9%
- Inhibition (Cavia porcellus [7]): 100%
- Efficacy (Rattus norvegicus [8]): 10 mg/kg
- Delta blood pressure (Rattus norvegicus [9]): -46.7 mmHg
- Inhibition (Cavia porcellus [10]): 77.8%
- Arrhythmias times (Rattus norvegicus [11]): 56.7
- inhibition (Rattus norvegicus [12]): 37%
- Inhibition (Cavia porcellus [13]): 37.9%
- Efficacy (Rattus norvegicus [14]): >0.3 mg/kg

Structure (SMILES): CCCCCCCCCCCCCCCCCCOC1=C(O)[C@@H](C(O)CO)OC1=O (stereo partly specified)
- inhibition in vivo at 10 mg/kg (Rattus norvegicus [1]): 20%
- Inhibition (Cavia porcellus [2]): -1.8%
- Delta blood pressure (Rattus norvegicus [15]): -10 mmHg
- inhibition in vivo at 100 mg/kg (Rattus norvegicus [16]): 92%
- minimal effective dose (Rattus norvegicus [17]): 100 mg/kg
- Inhibition (Rattus norvegicus [18]): 87%
- Arrhythmias times (Rattus norvegicus [19]): 39.4
- Inhibition (Cavia porcellus [20]): -16.7%
- Inhibition (Cavia porcellus [7]): -10.7%
- Efficacy (Rattus norvegicus [8]): 10 mg/kg
- Delta heart rate (Rattus norvegicus [21]): -10 beats min-1
- Inhibition (Cavia porcellus [22]): -13.6%
- Delta blood pressure (Rattus norvegicus [9]): -35.3 mmHg
- Inhibition (Cavia porcellus [23]): -39.9%
- Delta heart rate (Rattus norvegicus [24]): -55 beats min-1
- Arrhythmias times (Rattus norvegicus [11]): 413.2
- Arrhythmias times (Rattus norvegicus [25]): 238
- Inhibition (Cavia porcellus [26]): -6%
- inhibition (Rattus norvegicus [12]): 88%
- Efficacy (Rattus norvegicus [14]): >0.1 mg/kg

Structure (SMILES): O=C1OC(C(O)CO)C(OCC(=O)c2ccccc2)=C1O (stereo unspecified)
- Arrhythmias times (Rattus norvegicus [27]): 429
- inhibition (Rattus norvegicus [12]): 1%

Structure (SMILES): CCCCCCCCCCCC1OCC(C2OC(=O)C(O)=C2OCC(C)=O)O1 (stereo unspecified)
- Arrhythmias times (Rattus norvegicus [28]): 478
- inhibition (Rattus norvegicus [12]): 44%

Structure (SMILES): CCCCCCCCCCCCCCOC1=C(O)C(=O)OC1C(O)CO (stereo unspecified)
- Inhibition (Rattus norvegicus [18]): 40.7%
- Arrhythmias times (Rattus norvegicus [28]): 352
- inhibition (Rattus norvegicus [12]): 78%

Structure (SMILES): CCCCCCCCCCCCCCCCCCOC1=C(O)C(=O)OC1C(O)CO (stereo unspecified)
- Inhibition (Rattus norvegicus [18]): 53.3%
- Arrhythmias times (Rattus norvegicus [27]): 447
- inhibition (Rattus norvegicus [12]): 45%

Structure (SMILES): CCCCCCCCCCCCCCCCCCOC(=O)COC1=C(O)C(=O)OC1C(O)CO (stereo unspecified)
- Arrhythmias times (Rattus norvegicus [27]): 413
- inhibition (Rattus norvegicus [12]): 30%

Structure (SMILES): CCCCCCCCCCCCCCCC(=O)OCC(O)C1OC(=O)C(O)=C1OCC(C)=O (stereo unspecified)
- Arrhythmias times (Rattus norvegicus [28]): 353
- inhibition (Rattus norvegicus [12]): 53%

Structure (SMILES): CCCCCCCCC(=O)COC1=C(O)C(=O)OC1C(O)CO (stereo unspecified)
- Inhibition (Rattus norvegicus [18]): 4.9%
- Arrhythmias times (Rattus norvegicus [28]): 433
- inhibition (Rattus norvegicus [12]): 64%
